Data taken from ChEMBL document CHEMBL5120823, “Feature-Based Molecular Networking Discovery of Bromopyrrole Alkaloids from the Marine Sponge Agelas dispar” (J Nat Prod, 2022).
In brackets after ≈: the same amount, converted by molar mass.

What was measured:
Staphylococcus aureus [1] = test: Antibacterial activity against oxacillin-resistant Staphylococcus aureus ATCC 33591 incubated for 24 hrs by broth microdilution method; assay type: functional
Summary of the method: (§1)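 CLSI-based broth microdilution. Pure bacterial suspensions adjusted to 0.5 McFarland (about (1−2) × 10^8 CFU/mL), then diluted to a final inoculum of about 5 × 10^5 CFU/mL (5 × 10^4 CFU/well). Compounds were tested in 2-fold dilutions from 100 to 0.78 μM. Plates incubated 24 h at 35 °C. MIC was the lowest concentration with complete growth inhibition by unaided eye, reported in μM.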

Pseudomonas aeruginosa [2] = test: Antibacterial activity against Pseudomonas aeruginosa ATCC 27853 incubated for 24 hrs by broth microdilution method; assay type: functional
Summary of the method: (§2)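 CLSI-based broth microdilution. Pure bacterial suspensions were set to 0.5 McFarland (about (1−2) × 10^8 CFU/mL) and diluted to a final inoculum of about 5 × 10^5 CFU/mL. Compounds were tested in 2-fold dilutions from 100 to 0.78 μM and incubated at 35 °C for 24 h. MIC was read as the lowest concentration with no growth visible to the unaided eye.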

Escherichia coli [3] = test: Antibacterial activity against ESBL-producing Escherichia coli ATCC 35218 incubated for 24 hrs by broth microdilution method; assay type: functional; summary of the method: as §2
Enterococcus faecalis [4] = test: Antibacterial activity against Enterococcus faecalis ATCC 29212 incubated for 24 hrs by broth microdilution method; assay type: functional; summary of the method: as §2
Klebsiella pneumoniae [5] = test: Antibacterial activity against carbapenem-resistant Klebsiella pneumoniae id-146/19 incubated for 24 hrs by broth microdilution method; assay type: functional; summary of the method: as §1
Enterococcus faecalis [6] = test: Antibacterial activity against vancomycin resistant Enterococcus faecalis ATCC 51299 incubated for 24 hrs by broth microdilution method; assay type: functional; summary of the method: as §1
[7] = Hemolytic activity against BALB/c mouse erythrocyte at 100 uM measured after 2 hrs relative to control; assay type: toxicity, cell-based; settings: erythrocytes, read-out: Activity
Summary of the method: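 BALB/c mouse erythrocytes, as a 3% suspension in 1× PBS, were exposed to compound at 100 to 6.25 μM for 2 h at 24 °C. Hemolysis was read as supernatant optical density at 570 nm. Distilled water gave maximum hemolysis, and untreated erythrocytes served as the negative control.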

Pseudomonas aeruginosa [8] = test: Antibacterial activity against carbapenem-resistant Pseudomonas aeruginosa S-6065/06 incubated for 24 hrs by broth microdilution method; assay type: functional; summary of the method: as §1
Staphylococcus aureus [9] = test: Antibacterial activity against Staphylococcus aureus ATCC 25923 incubated for 24 hrs by broth microdilution method; assay type: functional; summary of the method: as §1
OVCAR3 (Homo sapiens) = test: Cytotoxicity against human OVCAR3 cells assessed as inhibition of cell viability at 50 uM incubated for 72 hrs by MTT assay relative to control
Klebsiella pneumoniae [10] = test: Antibacterial activity against Klebsiella pneumoniae ATCC 700603 incubated for 24 hrs by broth microdilution method; assay type: functional; summary of the method: as §2
Escherichia coli [11] = test: Antibacterial activity against Escherichia coli ATCC 25922 incubated for 24 hrs by broth microdilution method; assay type: functional; summary of the method: as §2
Acinetobacter baumannii [12] = test: Antibacterial activity against Acinetobacter baumannii ATCC 19606 incubated for 24 hrs by broth microdilution method; assay type: functional; summary of the method: as §2
Acinetobacter baumannii [13] = test: Antibacterial activity against carbapenem-resistant Acinetobacter baumannii id-261/16 incubated for 24 hrs by broth microdilution method; assay type: functional; summary of the method: as §1

| SMILES | MIC (Staphylococcus aureus [1]) [µM] | MIC (Pseudomonas aeruginosa [2]) [µM] | MIC (Escherichia coli [3]) [µM] | MIC (Enterococcus faecalis [4]) [µM] | MIC (Klebsiella pneumoniae [5]) [µM] | MIC (Enterococcus faecalis [6]) [µM] | hemolysis at 2 h, 100 µM [7] [%] | MIC (Pseudomonas aeruginosa [8]) [µM] | MIC (Staphylococcus aureus [9]) [µM] | Activity (OVCAR3 (Homo sapiens)) [%] | MIC (Klebsiella pneumoniae [10]) [µM] | MIC (Escherichia coli [11]) [µM] | MIC (Acinetobacter baumannii [12]) [µM] | MIC (Acinetobacter baumannii [13]) [µM] |
| --- | --- | --- | --- | --- | --- | --- | --- | --- | --- | --- | --- | --- | --- | --- |
| Nc1nc([C@@H]2c3[nH]c(N)nc3C[C@H](CNC(=O)c3cc(Br)c[nH]3)[C@H]2CNC(=O)c2cc(Br)c[nH]2)c[nH]1 | > 100 | 50 (≈ 31 µg/mL) | 100 (≈ 62 µg/mL) | > 100 | > 100 | > 100 | 2.3 | > 100 | > 100 | 50 | > 100 | 100 (≈ 62 µg/mL) | > 100 | > 100 |
| Nc1nc([C@@H]2c3[nH]c(N)nc3C[C@H](CNC(=O)c3cc(Br)c[nH]3)[C@H]2CNC(=O)c2cc(Br)c(Br)[nH]2)c[nH]1 [BROMOAGELIFERIN] | 12.5 (≈ 8.74 µg/mL) | 12.5 (≈ 8.74 µg/mL) | 25 (≈ 17.5 µg/mL) | > 100 | > 100 | > 100 | 1.5 | 50 (≈ 35 µg/mL) | 12.5 (≈ 8.74 µg/mL) | – | > 100 | 12.5 (≈ 8.74 µg/mL) | > 100 | 100 (≈ 69.9 µg/mL) |
| Nc1nc([C@@H]2c3nc(N)[nH]c3C[C@H](CNC(=O)c3cc(Br)c(Br)[nH]3)[C@H]2CNC(=O)c2cc(Br)c(Br)[nH]2)c[nH]1 | 6.2 (≈ 4.82 µg/mL) | 25 (≈ 19.5 µg/mL) | 12.5 (≈ 9.73 µg/mL) | 6.2 (≈ 4.82 µg/mL) | 25 (≈ 19.5 µg/mL) | 6.2 (≈ 4.82 µg/mL) | 0.7 | 25 (≈ 19.5 µg/mL) | 6.2 (≈ 4.82 µg/mL) | – | 12.5 (≈ 9.73 µg/mL) | 12.5 (≈ 9.73 µg/mL) | 100 (≈ 77.8 µg/mL) | 100 (≈ 77.8 µg/mL) |
